High-throughput results: PubChem BioAssay, Sanford-Burnham Center for Chemical Genomics
FLuc inh counter: firefly luciferase enzyme inhibitors, primary screen, artefact control for luciferase-based inhibitor screens, biochemical, luminescence, ATPLite. 10 min. 200,000 compounds, 1.5% hits. AID 1006, 2008. Luciferin 4-monooxygenase (Photinus pyralis), P08659. inhibition, % at 10 µM;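 active = inhibition above about 50% when tested at 10 µM, limit read from the data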
Target sequence (P08659 whole entry, looked up): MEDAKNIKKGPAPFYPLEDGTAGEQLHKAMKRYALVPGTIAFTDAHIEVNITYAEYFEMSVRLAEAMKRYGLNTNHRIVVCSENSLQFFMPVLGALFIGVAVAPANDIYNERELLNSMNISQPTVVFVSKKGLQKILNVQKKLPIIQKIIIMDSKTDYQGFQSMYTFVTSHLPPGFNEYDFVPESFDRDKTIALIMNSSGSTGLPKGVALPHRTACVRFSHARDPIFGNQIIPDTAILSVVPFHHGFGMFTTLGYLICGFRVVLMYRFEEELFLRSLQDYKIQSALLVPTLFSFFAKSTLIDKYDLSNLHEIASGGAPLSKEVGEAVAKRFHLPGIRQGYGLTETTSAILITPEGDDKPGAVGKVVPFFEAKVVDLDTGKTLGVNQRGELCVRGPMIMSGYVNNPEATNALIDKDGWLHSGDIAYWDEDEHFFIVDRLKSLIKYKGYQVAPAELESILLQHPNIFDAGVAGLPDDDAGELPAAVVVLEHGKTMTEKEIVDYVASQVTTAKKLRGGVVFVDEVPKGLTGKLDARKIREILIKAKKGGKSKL
FLuc act counter: FLuc activators, initial screening, artefact control for FLuc-dependent activation tests, biochemical, ATPlite luminescence; Luciferin 4-monooxygenase (Photinus pyralis), P08659; ATPlite luciferase biochemical, 10 min; 0 = ATP-free wells, 1 = DMSO control; activation factor at 10 µM; 200,000 tested, under 10 active; AID 1027, 2008;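 active = luciferase activation factor, scaled between plate controls, of at least 2 with compound at 10 µM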
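Assay system: Luciferase/luciferin detection reagent, cell-free biochemical luciferase assay / Also added: ATP substrate / Schedule: 10 min at ambient temperature / Measured by: luminescence measurement of luciferase light output / Benchmarks: low control with PBS replacing ATP, high control enzyme plus ATP without compound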
PPC-1+TRAIL kill: compounds killing PPC-1 cancer cells with TRAIL present, primary screen, TRAIL potentiator project, ATPLite luminescence, uHTS; AID 1443, 2008; cell killing (% activity), % at 4 µM or 5 µM; PPC-1 cells + TRAIL, ATPLite viability luminescence; 220,000 compounds, 0.41% hits;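 active = cell killing above 50% in the first pass at 4 µM, then a duplicate retest at 5 µM averaging 50% or more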
TRAIL sens C8: viability loss with TRAIL in NB7+C8 cells, primary screen, TRAIL sensitizer project, cell-based, ATPlite luminescence. AID 624354, 2012. 360,000 compounds, 1% hits. inhibition (viability loss, TRAIL sensitization), % at 10 µM;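 active = compounds causing at least 50% loss of cell viability in the single-dose screen, relative to plate controls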
Numbers stand for hits; ! = a repeat was not active. Compounds with a hit are over-represented: about 1.6% of the library has one in this group of screens.

For CS(=O)(=O)N(CC(=O)Nc1ccccc1Br)Cc1ccccc1 the results were TRAIL sens C8 inactive.
Screening Cc1ccc(-c2cc(C(=O)N3CCCc4ccccc43)no2)cc1 returned FLuc inh counter 58, FLuc act counter inactive, PPC-1+TRAIL kill inactive and TRAIL sens C8 inactive.
Screening Cc1ccsc1C(=O)Nc1ccc2c(c1)OCCO2 returned FLuc inh counter 78.6, FLuc act counter inactive, PPC-1+TRAIL kill inactive and TRAIL sens C8 71.4.
Screening O=C(O)c1cccc(NC(=O)c2ccc(Cl)c(S(=O)(=O)N3CCCCCC3)c2)c1 returned FLuc inh counter 65, FLuc act counter inactive, PPC-1+TRAIL kill inactive and TRAIL sens C8 inactive.
Screening CCc1nnc(NC(=O)CCC(=O)NC2CCCc3ccccc32)s1 (centres undefined) returned FLuc inh counter inactive, FLuc act counter inactive, PPC-1+TRAIL kill inactive and TRAIL sens C8 inactive.
For CC(=O)n1cc(N(C(=O)CCl)c2ccccc2)c2ccccc21 the results were PPC-1+TRAIL kill inactive and TRAIL sens C8 95.
`Cc1cc(C)c2sc(N(CCCN(C)C)C(=O)c3ccc(S(=O)(=O)N4CCCc5ccccc54)cc3)nc2c1` gave TRAIL sens C8 74.
CS(=O)(=O)NCCSc1cc(C(F)(F)F)nc2ccccc12 was read as PPC-1+TRAIL kill inactive and TRAIL sens C8 inactive.
For Cc1c(C(=O)NCC2CCCO2)oc2ccc3c(c12)C(=O)CC(C)(C)O3 (centres undefined) the results were FLuc inh counter 67, FLuc act counter inactive, PPC-1+TRAIL kill inactive and TRAIL sens C8 inactive.
Clc1ccccc1Nc1nc(-c2cccnc2)cs1 was read as FLuc inh counter 84, FLuc act counter inactive and TRAIL sens C8 inactive.
For CC1CCCCC1NC(=O)COC(=O)c1ccc2c(c1)NC(=O)CS2 (centres undefined) the results were TRAIL sens C8 inactive.
For COCCCN(C(=O)Cc1ccc(S(=O)(=O)N2CCOCC2)s1)c1c(N)n(Cc2ccccc2)c(=O)[nH]c1=O the results were TRAIL sens C8 inactive.
Cc1cccc(NC(=O)c2ccc3c(c2)OCCO3)c1C was read as TRAIL sens C8 inactive.
CC(C)=CC(=O)Nc1ccc2c(c1)OCO2 was read as FLuc inh counter 51, FLuc act counter inactive, PPC-1+TRAIL kill inactive and TRAIL sens C8 inactive.
For CCCOC(=O)c1ccc(-c2ccc(C=O)o2)cc1 the results were FLuc inh counter inactive, FLuc act counter inactive, PPC-1+TRAIL kill 50 and TRAIL sens C8 inactive.
`O=c1c(=NNc2ccccc2Cl)c(=O)c2ccccc12` gave FLuc inh counter 80, FLuc act counter inactive, PPC-1+TRAIL kill inactive and TRAIL sens C8 77.
For Cc1nn(-c2ccccc2)c(C)c1/C=N/NC(=O)c1cc(C(C)(C)C)[nH]n1 the results were FLuc inh counter inactive, FLuc act counter inactive, PPC-1+TRAIL kill inactive and TRAIL sens C8 52.1.
For Cc1nc(-c2cccc(NC(=O)c3ccco3)c2)cs1 the results were TRAIL sens C8 inactive.
Screening Nn1c(SCc2ccc(F)cc2)nnc1-c1ccncc1 returned PPC-1+TRAIL kill inactive and TRAIL sens C8 inactive.
Screening CCN(C(=O)COC(=O)c1cc(-c2ccc3cc(OC)ccc3c2)nc2ccccc12)C1CCS(=O)(=O)C1 (centres undefined) returned FLuc inh counter 76.0, FLuc act counter inactive and PPC-1+TRAIL kill 83.4.
`O=C1NC[C@@H](CCCCN2CCN(CCc3ccc(O)cc3)C(=O)C2=O)N(CCc2ccc(O)cc2)C1=O` gave TRAIL sens C8 inactive.
`O=C1/C(=C/c2ccccc2)CN(C(=O)CCN2CCOCC2)C/C1=C\c1ccccc1` gave TRAIL sens C8 56.0.
Screening Cc1cc(C)n(-c2nc(N(c3ccccc3)c3ccccc3)nc(-n3nc(C)cc3C)n2)n1 returned FLuc inh counter inactive, FLuc act counter inactive, PPC-1+TRAIL kill inactive and TRAIL sens C8 75.8.
For Cn1cc(Br)c(C(=O)N/N=C/c2cc3c(cc2Cl)OCO3)n1 the results were TRAIL sens C8 inactive.
